Data on seven compounds can be found in ChEMBL document CHEMBL4014270, “Aedes aegypti Larvicidal Sesquiterpene Alkaloids from Maytenus oblongata” (J Nat Prod, 2017).

What is called mortality is the share of the test organisms that died.

The subject of series [1] is Aedes aegypti. The experiment in a line: Larvicidal activity against Aedes aegypti Paea assessed as mortality after 24 hrs by tube assay. The class given is functional. Conditions: read-out: LD50 (the source's name). The method, boiled down: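 Tube assay on late third- or early fourth-instar larvae of the insecticide-susceptible Paea strain, kept at 28 ± 2 °C and 80 ± 20% RH. Compound in ethanol was added at five concentrations from 1 to 10 μg/mL, 10 tubes of 5 larvae each, in distilled water, with ethanol controls.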

Series [2] deals with MRC5. The experiment in a line: Cytotoxicity against human MRC5 cells assessed as mortality at 10 ug/ml relative to control. Type of series: cell-based. In a few lines: (§1)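 MRC5 cells (normal lung tissue from a fetus), exposed to the test material at 1 or 10 μg/mL, with mortality scored against control. The method follows a previously published cytotoxicity procedure, with docetaxel as positive control.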

Series [3] concerns MRC5. As to the kind of experiment: Cytotoxicity against human MRC5 cells assessed as mortality at 1 ug/ml relative to control. The class given is cell-based. The method, boiled down:
as §1

Series [4] deals with Aedes aegypti. As to the kind of experiment: Larvicidal activity against Aedes aegypti Paea assessed as mortality at 50 ug/ml after 24 hrs by tube assay relative to control. Type of series: functional.
Series [5] concerns Aedes aegypti. As to the kind of experiment: Larvicidal activity against Aedes aegypti Cayenne assessed as mortality at 50 ug/ml after 24 hrs by tube assay relative to control. Type of series: functional.

Some results are limits rather than exact numbers.

As for `C[C@H]1C(=O)CC[C@@H]2[C@]1(C)CC[C@H]1[C@@]2(C)C[C@H](O)[C@@]2(C)[C@@H]3CC(C)(C)CC[C@]3(C)[C@@H](O)C[C@]12C`, the LC50 in series [1] was above 10 µM. In addition, the mortality in series [2] was determined as 48%; in series [3], 16%.

As for `CC(=O)OC[C@]12[C@H](OC(C)=O)[C@H](OC(C)=O)[C@H]3OC(=O)C(C)(O)CCc4ncccc4C(=O)OC[C@@]4(C)O[C@@]1([C@H]3C)[C@@H](OC(C)=O)[C@@H]4C(=O)[C@@H]2OC(C)=O` (stereo partly drawn), in series [1], the LC50 is above 10 µM. In addition, the mortality is given as 38% in series [2] and 24% in series [3].

`CC(=O)OC[C@]12[C@H](OC(=O)c3ccccc3)[C@H](OC(C)=O)[C@H]3OC(=O)C(C)(O)CCc4ncccc4C(=O)OC[C@@]4(C)O[C@@]1([C@H]3C)[C@@H](OC(C)=O)[C@@H]4C(=O)[C@@H]2OC(C)=O` (stereo partly drawn): the LC50 in series [1] turned out to be 9.4 µM. The mortality in series [2] and in series [3] was 15% each time.

As to `CC(=O)OC[C@]12[C@H](OC(C)=O)[C@H](OC(=O)c3ccccc3)[C@H]3OC(=O)C(C)(O)CCc4ccncc4C(=O)OC[C@@]4(C)O[C@@]1([C@H]3C)[C@@H](OC(C)=O)[C@@H]4[C@@H](OC(C)=O)[C@@H]2OC(C)=O` (stereo partly drawn), the LC50 in series [1] was above 10 µM. Further, the mortality in series [2] is recorded as 17%; in series [3], 15%.

Consider `CC(=O)OC[C@]12[C@H](OC(=O)c3ccccc3)[C@H](OC(=O)c3ccccc3)[C@H]3OC(=O)C(C)(O)CCc4ncccc4C(=O)OC[C@@]4(C)O[C@@]1([C@H]3C)[C@@H](OC(C)=O)[C@@H]4C(=O)[C@@H]2OC(C)=O` (stereo partly drawn), for which the LC50 in series [1] came to 2.7 µM. Moreover, the mortality in series [2] worked out at 21%; in series [3], 18%.

For `CC1(C)[C@H](C(=O)O[C@H](C#N)c2cccc(Oc3ccccc3)c2)[C@@H]1C=C(Br)Br` [DELTAMETHRIN], the mortality at 50 µg/mL is 100% in series [4] and 26% in series [5].

On to `CC(=O)O[C@@]12CO[C@@H]1C[C@H](O)[C@@]1(C)C(=O)[C@H](O)C3=C(C)[C@@H](OC(=O)[C@H](O)[C@@H](NC(=O)OC(C)(C)C)c4ccccc4)C[C@@](O)([C@@H](OC(=O)c4ccccc4)[C@H]21)C3(C)C` [DOCETAXEL ANHYDROUS], for which the mortality in series [3] came to 0.0005%.
